The source of these data is ChEMBL document CHEMBL3861962 (Eur J Med Chem, 2016).

The target in series [1] is T1, Endothelin receptor type B (Homo sapiens) (UniProt P24530).
T1 sequence (whole entry): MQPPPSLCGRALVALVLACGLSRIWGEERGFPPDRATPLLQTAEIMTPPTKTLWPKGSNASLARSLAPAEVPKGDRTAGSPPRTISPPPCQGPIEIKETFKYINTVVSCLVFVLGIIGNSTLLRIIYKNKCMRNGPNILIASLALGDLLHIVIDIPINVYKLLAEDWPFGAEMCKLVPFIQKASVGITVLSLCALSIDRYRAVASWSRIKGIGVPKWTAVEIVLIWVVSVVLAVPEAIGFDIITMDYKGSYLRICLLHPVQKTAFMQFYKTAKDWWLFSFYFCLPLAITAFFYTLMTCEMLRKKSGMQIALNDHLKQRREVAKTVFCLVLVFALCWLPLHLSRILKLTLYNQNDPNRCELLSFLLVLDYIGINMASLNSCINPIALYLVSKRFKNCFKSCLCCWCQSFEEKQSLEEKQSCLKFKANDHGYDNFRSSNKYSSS
In words: Agonist activity at human recombinant ETB receptor expressed in CHOK1 cells assessed as induction of Ca2+ mobilization at 100 nM by fluorimetric method relative to control. Type of series: functional, cell-based. The following applies: CHO-K1. Summed up: (§1)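 ETB functional assay run by Cerep in human recombinant CHO-k1 cells at 22 °C with fluorimetric read-out. Test solutions were 1, 10, 100 and 1000 nM. Agonist response is given as % of the control response to 100 nM endothelin-1. For antagonist mode, inhibition is given as % of the control endothelin-1 agonist response, with BQ-788 as reference antagonist.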

Series [2] can be described thus: Drug metabolism in human liver microsomes assessed as formation of OH-substituted O-demethyl-4-(1,1,1,2,3,3,3-Heptafluoropropan-2-yl)-N-(6-(2-hydroxyethoxy)-5-(2-methoxyphenoxy)-2,2'-bipyrimidin-4-yl)benzenesulfonamide at 5 uM in presence of NADPH after 30 mins by LC-MS/MS analysis. The following applies: 0.5 h. It is filed as ADME. The gist of the method:
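Pooled human liver microsomes in 100 mM potassium phosphate, pH 7.4, with test compound at 5 μM final. Reaction started with 1 mM NADPH (final) and run at 37 °C in a shaking water bath for 0, 15 and 30 min. Stopped with an equal volume of ice-cold acetonitrile containing 0.6 μM labetalol as internal standard. Protein was spun out and the supernatant analysed by LC-MS/MS. Blank had no compound.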
For orientation: Microsomes from liver hold many membrane-bound enzymes, among them those of drug oxidation.

The target in series [3] is T1, Endothelin receptor type B (Homo sapiens). Briefly: Antagonist activity at human recombinant ETB expressed in CHOK1 cells assessed as inhibition of endothelin-1-mediated Ca2+ mobilization at 1 nM by fluorimetric method relative to control. It is filed as functional, cell-based. The note with it: CHO-K1. Summed up: as §1
On the technique in general: A change in cytosolic calcium serves as a functional read-out for many receptors and channels.

Series [4] deals with T2, Endothelin-1 receptor (Homo sapiens) (UniProt P25101).
T2 sequence (whole entry): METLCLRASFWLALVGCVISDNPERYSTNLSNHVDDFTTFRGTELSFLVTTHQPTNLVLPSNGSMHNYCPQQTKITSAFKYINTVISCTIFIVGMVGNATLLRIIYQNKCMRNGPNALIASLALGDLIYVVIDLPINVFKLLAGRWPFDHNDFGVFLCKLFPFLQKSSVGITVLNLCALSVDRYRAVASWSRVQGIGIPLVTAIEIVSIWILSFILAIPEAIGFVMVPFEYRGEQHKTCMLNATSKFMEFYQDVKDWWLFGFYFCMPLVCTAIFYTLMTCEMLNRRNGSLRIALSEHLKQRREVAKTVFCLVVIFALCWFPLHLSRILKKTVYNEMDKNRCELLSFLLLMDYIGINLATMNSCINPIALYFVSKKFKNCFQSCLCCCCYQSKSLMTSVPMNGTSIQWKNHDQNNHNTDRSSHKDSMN
Briefly: Antagonist activity at ETA receptor in human SKNMC cells assessed as inhibition of endothelin-1-mediated Ca2+ mobilization at 100 nM by fluorimetric method relative to control. It is filed as functional, cell-based. The note with it: SK-N-MC. The gist of the method: (§2)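 ETA functional assay run by Cerep in human neuroblastoma SK-N-MC cells at 22 °C with fluorimetric read-out. Test solutions were 1, 10, 100 and 1000 nM. Agonist response is given as % of the control response to 100 nM endothelin-1. For antagonist mode, inhibition is given as % of the control endothelin-1 agonist response, with BQ-123 as reference antagonist.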

Series [5] addresses T3, Cytochrome P450 3A4 (Homo sapiens, UniProt P08684). In words: Drug metabolism assessed as human recombinant CYP3A4-mediated formation of OH-substituted O-demethyl-4-(1,1,1,2,3,3,3-Heptafluoropropan-2-yl)-N-(6-(2-hydroxyethoxy)-5-(2-methoxyphenoxy)-2,2'-bipyrimidin-4-yl)benzenesulfonamide at 5 uM in presence of NADPH after 30 mins by LC-MS/MS analysis. Type of series: ADME. The note with it: recombinant enzyme, 0.5 h. Summed up: (§3)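 Substrate at 5 μM final in 100 mM potassium phosphate, pH 7.4, incubated with human liver microsomes or baculovirus-expressed recombinant CYP3A4, 2D6 or 2C9. Reaction started with 1 mM NADPH and run 0, 15 and 30 min at 37 °C. Stopped with ice-cold acetonitrile containing labetalol internal standard, then centrifuged. Supernatant analysed by LC-MS/MS on a C18 column at 40 °C. Blank was enzyme without substrate.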

Series [6] can be described thus: Drug metabolism in human liver microsomes assessed as formation of N-(6-(2-hydroxyethoxy)-5-(2-hydroxyphenoxy)-2,2'-bipyrimidin-4-yl)-4-(perfluoropropan-2-yl)benzenesulfonamide at 5 uM in presence of NADPH after 30 mins by LC-MS/MS analysis. Type of series: ADME. The following applies: 0.5 h. The gist of the method:
as §3

For series [7], the target named is T2, Endothelin-1 receptor (Homo sapiens). In words: Antagonist activity at ETA receptor in human SKNMC cells assessed as inhibition of endothelin-1-mediated Ca2+ mobilization at 1 nM by fluorimetric method relative to control. It is filed as functional, cell-based. The note with it: SK-N-MC. The gist of the method: as §2
Series [8] deals with T3, Cytochrome P450 3A4. In words: Drug metabolism assessed as human recombinant CYP3A4-mediated formation of N-(6-(2-hydroxyethoxy)-5-(2-hydroxyphenoxy)-2,2'-bipyrimidin-4-yl)-4-(perfluoropropan-2-yl)benzenesulfonamide at 5 uM in presence of NADPH after 30 mins by LC-MS/MS analysis. It is filed as ADME. The following applies: recombinant enzyme, 0.5 h. The gist of the method: as §3

The nature of series [9]: Drug metabolism in human liver microsomes assessed as formation of 4-(1,1,1,3,3,3-hexafluoro-2-hydroxypropan-2-yl)-N-(6-(2-hydroxyethoxy)-5-(2-methoxyphenoxy)-2,2'-bipyrimidin-4-yl)benzenesulfonamide at 5 uM in presence of NADPH after 30 mins by LC-MS/MS analysis. Type of series: ADME. The following applies: 0.5 h. The gist of the method: as §3
Series [10] is described as follows: Drug metabolism in human liver microsomes assessed as formation of 4-(1,1,1,3,3,3-hexafluoro-2-methoxypropan-2-yl)-N-(6-(2-hydroxyethoxy)-5-(2-hydroxyphenoxy)-2,2'-bipyrimidin-4-yl)benzenesulfonamide at 5 uM in presence of NADPH after 30 mins by LC-MS/MS analysis. Type of series: ADME. The note with it: 0.5 h. The gist of the method: as §3
Series [11] addresses T3, Cytochrome P450 3A4. Briefly: Drug metabolism assessed as human recombinant CYP3A4-mediated formation of 4-(1,1,1,3,3,3-hexafluoro-2-methoxypropan-2-yl)-N-(6-(2-hydroxyethoxy)-5-(2-hydroxyphenoxy)-2,2'-bipyrimidin-4-yl)benzenesulfonamide at 5 uM in presence of NADPH after 30 mins by LC-MS/MS analysis. It is filed as ADME. The following applies: recombinant enzyme, 0.5 h. The gist of the method:
as §3

Series [12] has as its target T3, Cytochrome P450 3A4. In words: Drug metabolism assessed as human recombinant CYP3A4-mediated formation of 4-(1,1,1,3,3,3-hexafluoro-2-hydroxypropan-2-yl)-N-(6-(2-hydroxyethoxy)-5-(2-methoxyphenoxy)-2,2'-bipyrimidin-4-yl)benzenesulfonamide at 5 uM in presence of NADPH after 30 mins by LC-MS/MS analysis. Type of series: ADME. The note with it: recombinant enzyme, 0.5 h. The gist of the method: as §3

What is called inhibition is the change of the read-out against control, counted positive when it falls.

T3 sequence (P08684 whole entry): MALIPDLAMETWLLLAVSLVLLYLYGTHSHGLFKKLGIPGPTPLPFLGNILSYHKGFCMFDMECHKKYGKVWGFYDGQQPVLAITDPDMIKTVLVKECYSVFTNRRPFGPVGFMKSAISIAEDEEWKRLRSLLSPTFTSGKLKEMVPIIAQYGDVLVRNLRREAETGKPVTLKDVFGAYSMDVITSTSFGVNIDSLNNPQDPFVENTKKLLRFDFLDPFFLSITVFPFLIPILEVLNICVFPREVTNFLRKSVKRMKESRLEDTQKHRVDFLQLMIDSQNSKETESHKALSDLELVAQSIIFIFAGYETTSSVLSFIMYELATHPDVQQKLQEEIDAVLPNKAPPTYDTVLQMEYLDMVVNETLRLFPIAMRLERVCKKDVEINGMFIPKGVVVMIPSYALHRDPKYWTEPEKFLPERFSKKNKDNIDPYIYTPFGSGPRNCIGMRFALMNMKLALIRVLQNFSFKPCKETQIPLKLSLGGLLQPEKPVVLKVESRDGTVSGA

On to `COc1ccccc1Oc1c(NS(=O)(=O)c2ccc(C(F)(C(F)(F)F)C(F)(F)F)cc2)nc(-c2ncccn2)nc1OCCO`, for which the Activity in series [1] is -1%. Further, the Drug metabolism result (in [2]; at Cytochrome P450 3A4 [5]; in [6]; at Cytochrome P450 3A4 [8]) was “Metabolite_Detected” throughout. Also, the inhibition in [3] is -5%; in series [4], 55%; in series [7] it was -5%.
Consider `COc1ccccc1Oc1c(NS(=O)(=O)c2ccc(C(OC)(C(F)(F)F)C(F)(F)F)cc2)nc(-c2ncccn2)nc1OCCO`, for which the Drug metabolism result (in series [9]; in series [10]; at Cytochrome P450 3A4 [11]; on Cytochrome P450 3A4 [12]) was “Metabolite_Detected” in each case. Besides, in series [1], the Activity was determined as 0%. Further, the inhibition in [3] is 4%; in [4], 26%; in [7], -1%.
